Inconclusive results are not listed.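 How the source made its calls, unless noted: active means viability increase at or above a cutoff of the median across tested compounds plus 3 SD (cut at about 8.5% in these data, passing the limit was not always enough); inconclusive means some gains above the cutoff, reason not given; inactive means the rest.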
Tests used:
[1] = S. cerevisiae growth inhibition in permissive medium (OD615), pilot counter-assay for S. cerevisiae lifespan shortening project, permissive growth control (AID 705;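 active means growth inhibition above 25% in both replicates, a cutoff set 3 SD above the mean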); details: OD615, 24 h, at 10 µM, active compounds read high
How it was run: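 Test system: Saccharomyces cerevisiae strain carrying genetically modified DeaD replicative-lifespan system; buffer or medium: SC raffinose/galactose permissive medium; dosing: one dose 10 µM, DMSO 0.25% final; times: 24 h exposure, 30 °C; measured by: OD at 615 nm; read-out basis: growth inhibition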

[2] = S. cerevisiae growth inhibition in restrictive medium, OD615, pilot screen, restrictive growth control, yeast lifespan reduction project (AID 706;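 active means growth inhibition above a set limit, 3 SD over mean compound inhibition, in both replicates, cut at about 43% in these data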;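 further: modified DeaD lifespan yeast strain shifted to restrictive glucose medium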); details: OD615, 48 h, at 10 µM, active compounds read high
How it was run: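 material = engineered S. cerevisiae DeaD strain | buffer or medium = glucose-based CSMM-D restrictive medium | dosing = one concentration, 10 µM final, 0.25% DMSO | schedule = 4 h pre-growth plus 48 h compound exposure, 30 °C | detection = OD615 absorbance reading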

[3] = doxorubicin toxicity protection in MRP-1 cells – H69AR cells, CellTiter-Glo, duplicate, MRP-1 activator project, pilot screen (AID 807); details: H69AR viability with doxorubicin, CellTiter-Glo luminescence; at 10 µM; active compounds read high;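 further: compound pretreatment 18-22 h then 72 h combined with doxorubicin; 0% = doxorubicin alone and 100% = vehicle without doxorubicin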
[4] = viability of HCT116 without oncogenic beta-catenin – human colon tumor cells, pilot screen (AID 823;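 active means cell viability at or below a set limit in both duplicate runs, the limit being the all-compound median minus 4 SD, cut at about 23% in these data, passing the limit was not always enough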;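 further: 0% = wells killed by 20 µM Hyamine and 100% = untreated DMSO cell wells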); details: HCT116 beta-catenin knockout viability, CellTiter-Glo, 60 h; at 10 µM; active compounds read low
[5] = viability of PTEN-null HCT116 cells – cell-based, HCT116 clonal line, CellTiter-Glo, pilot screen (AID 824;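 active means viability at or below 27.92% in each of two runs, the all-compound median minus 4 SD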;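 further: 0% = 20 µM Hyamine control and 100% = vehicle cell control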); details: HCT116 PTEN-deleted viability, 60 h, at 10 µM, active compounds read low
[6] = RAM pathway blockade in budding yeast – dse1pr::URA3 reporter, 5-FOA selection, pilot screen (AID 869;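 active means inhibition over a set limit, the all-compound mean plus 3 SD, in both replicate runs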;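 further: 0% = DMSO wells with no growth and 100% = 10 µM 1-NA-PP1 with full growth; RAM network block rescues cells from 5-FOA so hits raise OD615 growth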); details: S. cerevisiae dse1pr::URA3 5-FOA growth, OD615, 2 d; at 10 µM; active compounds read high; strain carries analog-sensitive mutant Cbk1 kinase
[7] = RAM signaling pathway blockade in yeast – S. cerevisiae, Pdr1DBD-CYC8 efflux-inhibited sensitized strain, primary screen (AID 1298;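 active means RAM network inhibition above 8.4% in each of two replicates, 3 SD over the compound average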;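 further: 0% = DMSO untreated cells without growth and 100% = 10 µM 1-NA-PP1 full growth; higher means more yeast growth rescued from 5-FOA killing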); details: S. cerevisiae cbk1-as DSE1-URA3 strain, 5-FOA growth OD615, 2 d; at 50 µM; active compounds read high

CC1=C(C(=O)Nc2ccccc2C)C(c2ccccc2)NC(=O)N1 (stereo unspecified)
inactive: growth inhibition [1] 0.05% | growth inhibition [2] -7.71% | viability increase [3] -1.25% | viability [4] 97.9% | viability [5] 97.9% | inhibition [6] 1.01% | RAM network inhibition [7] 2.69%

O=C(NCc1cccs1)C1CCCN(S(=O)(=O)c2cccc3cccnc23)C1 (stereo unspecified)
inactive: growth inhibition [1] 8.41% | growth inhibition [2] 2.37% | viability increase [3] -1.59% | viability [4] 94.8% | viability [5] 90.4% | inhibition [6] 1.41% | RAM network inhibition [7] 2.64%

N=c1n(CCOc2ccccc2)c2ccccc2n1CCN1CCOCC1
inactive: growth inhibition [1] -1.46% | growth inhibition [2] 6.28% | viability increase [3] -3.52% | viability [4] 82.5% | viability [5] 85.8% | inhibition [6] 0.845% | RAM network inhibition [7] -0.47%

Cc1cccn2cc(CCNC(=O)c3ccc(Br)o3)nc12
inactive: growth inhibition [1] -8.18% | growth inhibition [2] -5.67% | viability increase [3] -1.61% | viability [4] 99% | viability [5] 94.3% | inhibition [6] 1.12% | RAM network inhibition [7] 1.91%

Clc1ccc(-n2ncc3c(N4CCCCCC4)ncnc32)cc1
inactive: growth inhibition [1] 1.26% | growth inhibition [2] -16.7% | viability increase [3] -0.56% | viability [4] 83.5% | viability [5] 78.5% | inhibition [6] -0.14% | RAM network inhibition [7] 8.42%

CCN(CC)CCNC(=O)Cn1nc(Cc2cccnc2)c2ccccc2c1=O
inactive: growth inhibition [1] -3.85% | growth inhibition [2] -2.59% | viability increase [3] -0.86% | viability [4] 95.7% | viability [5] 97.7% | inhibition [6] -0.35% | RAM network inhibition [7] 1.23%

CN(c1nnc(N)s1)C1CCCCC1
inactive: growth inhibition [1] 1.35% | growth inhibition [2] 14% | viability increase [3] -1.87% | viability [4] 104% | viability [5] 98.7% | inhibition [6] 2.38% | RAM network inhibition [7] 3.49%

CCOc1ccccc1Nc1nc2ccccc2n2cnnc12
inactive: growth inhibition [1] -17% | growth inhibition [2] -2.87% | viability increase [3] -6.33% | viability [4] 81.6% | viability [5] 85.7% | inhibition [6] 3.04% | RAM network inhibition [7] 6.66%

Cc1ccc(-c2nc(CS(=O)CC(=O)NCCC(C)C)c(C)o2)cc1 (stereo unspecified)
inactive: growth inhibition [1] -6.7% | growth inhibition [2] -1.91% | viability increase [3] -0.71% | viability [4] 92.2% | viability [5] 95.8% | inhibition [6] 1.14% | RAM network inhibition [7] 3.42%

COc1cc(C(=O)Nc2ccc(S(=O)(=O)N3CCCCC3C)cc2)cc(OC)c1OC (stereo unspecified)
inactive: growth inhibition [1] -18.5% | growth inhibition [2] -16.6% | viability increase [3] -4.48% | viability [4] 69.9% | viability [5] 65.7% | inhibition [6] 1.7% | RAM network inhibition [7] 4.51%

CCOC(=O)c1c2n(c3c(NCc4ccccc4)ncnc13)CCCC2
inactive: growth inhibition [1] -11.4% | growth inhibition [2] -10.9% | viability increase [3] -7.91% | viability [4] 83.6% | viability [5] 78.7% | inhibition [6] 1.23% | RAM network inhibition [7] 2.51%

CC(C)N1CC(O)=C(c2ccccc2)C1=N
inactive: growth inhibition [1] 2.25% | growth inhibition [2] -15.7% | viability increase [3] -0.1% | viability [4] 96.5% | viability [5] 97.2% | inhibition [6] 0.86% | RAM network inhibition [7] 4.5%

COc1cc(C(=O)Nc2cccc(-c3nc4ccccc4o3)c2C)cc(OC)c1OC
inactive: growth inhibition [1] -20.9% | growth inhibition [2] -26.2% | viability increase [3] -2.22% | viability [4] 91.2% | viability [5] 98.7% | inhibition [6] 2.46% | RAM network inhibition [7] 1.35%

C=CCn1c(SCC(=C)C)nc2c1c(=O)[nH]c(=O)n2C
inactive: growth inhibition [1] -14.8% | growth inhibition [2] -25.6% | viability increase [3] -0.41% | viability [4] 109% | viability [5] 97% | inhibition [6] -0.415% | RAM network inhibition [7] 1.55%

N#CC1=C2SCN(Cc3ccccc3)CN2C(=O)CC1c1ccccc1F (stereo unspecified)
inactive: growth inhibition [1] -3.35% | growth inhibition [2] 15.7% | viability increase [3] -4.34% | viability [4] 90.4% | viability [5] 88.4% | inhibition [6] 1.01% | RAM network inhibition [7] 2.49%

CCNC(=O)CN(Cc1ccccc1)S(=O)(=O)c1ccccc1
inactive: growth inhibition [1] -5.21% | growth inhibition [2] 13.1% | viability increase [3] 0.61% | viability [4] 89.3% | viability [5] 104% | inhibition [6] 0.615% | RAM network inhibition [7] 1.94%

O=C(COc1ccc(S(=O)(=O)NC2CCCCC2)cc1)N1CCN(c2ccc(F)cc2)CC1
inactive: growth inhibition [1] -6.21% | growth inhibition [2] -0.445% | viability increase [3] -0.23% | viability [4] 65.5% | viability [5] 67.1% | inhibition [6] -0.725% | RAM network inhibition [7] 3.14%

O=C(CSCC(=O)NC1CC1)Nc1ccccc1
inactive: growth inhibition [1] -0.675% | growth inhibition [2] -11.9% | viability increase [3] -1.13% | viability [4] 98.2% | viability [5] 98.7% | inhibition [6] 0.03% | RAM network inhibition [7] -0.72%
